Values joined by “and” are separate entries in the source; they are usually repeats but may differ in a detail not shown here. Identical values can stand only once.
Key:
Format in all cases: functional
Details in all cases: route subcutaneous
[1] = test system: Trypanosoma brucei rhodesiense; assay: Antitrypanosomal activity against Trypanosoma rhodesiense infections in mice, 424 mg/kg administered subcutaneously
Summary of the method: (§1)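 IUR/HA Swiss mice (six weeks old, 30-32 g) infected i.p. with Wellcome CT strain T. rhodesiense. A single subcutaneous dose in peanut oil was given about 2 h after inoculation, with five mice per dose level. Positive control was stilbamidine or 2-hydroxystilbamidine isethionate at 40 mg/kg. Deaths before day 4 were scored toxic, and 30-day survivors cured.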

[2] = test system: Trypanosoma brucei rhodesiense; assay: Antitrypanosomal activity against Trypanosoma rhodesiense infections in mice, 106 mg/kg administered subcutaneously
Summary of the method: (§2)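 Six-week-old IUR/HA Swiss mice (30-32 g), 5 per dose, infected ip with 0.5 mL of a 1:50 000 dilution of heparinized heart blood from donor mice infected 3 days before (Wellcome CT strain). Single sc dose in peanut oil about 2 h post-inoculation. Deaths before day 4 counted toxic. ΔMST versus untreated controls; survivors at 30 days counted cured.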

[3] = test system: Trypanosoma brucei rhodesiense; assay: Antitrypanosomal activity was evaluated against Trypanosoma rhodesiense infections in mice, at dose 106 mg/kg, administered subcutaneously; summary of the method: as §1
[4] = test system: Trypanosoma brucei rhodesiense; assay: Anti-trypanosomal activity against Trypanosoma rhodesiense infections in mice, 26 mg/kg administered subcutaneously; summary of the method: as §2
[5] = test system: Trypanosoma brucei rhodesiense; assay: Antitrypanosomal activity was evaluated against Trypanosoma rhodesiense infections in mice, at dose 106 mg/kg, administered subcutaneously;Toxic; summary of the method: as §1
[6] = test system: Trypanosoma brucei rhodesiense; assay: Antitrypanosomal activity was evaluated against Trypanosoma rhodesiense infections in mice, at dose 26 mg/kg, administered subcutaneously;Toxic; summary of the method: as §1
[7] = test system: Mus musculus; assay: Antitrypanosomal activity was evaluated against Trypanosoma rhodesiense infections in mice, at dose 13 mg/kg, administered subcutaneously;Toxic; summary of the method: as §1
[8] = test system: Trypanosoma brucei rhodesiense; assay: Antitrypanosomal activity against Trypanosoma rhodesiense infections in mice, 6.6 mg/kg administered subcutaneously; summary of the method: as §2
[9] = test system: Trypanosoma brucei rhodesiense; assay: Antitrypanosomal activity against Trypanosoma rhodesiense infections in mice, 3.3 mg/kg administered subcutaneously; summary of the method: as §2
[10] = test system: Trypanosoma brucei rhodesiense; assay: Antitrypanosomal activity was evaluated against Trypanosoma rhodesiense infections in mice, at dose 424 mg/kg, administered subcutaneously; summary of the method: as §2
[11] = test system: Trypanosoma brucei rhodesiense; assay: (§3) Antitrypanosomal activity was evaluated against Trypanosoma rhodesiense infections in mice, at dose 212 mg/kg, administered subcutaneously; summary of the method: as §2
[12] = test system: Trypanosoma brucei rhodesiense; assay: Antitrypanosomal activity was evaluated against Trypanosoma rhodesiense infections in mice, at dose 53 mg/kg, administered subcutaneously; summary of the method: as §2
[13] = test system: Mus musculus; assay: Antitrypanosomal activity was evaluated against Trypanosoma rhodesiense infections in mice, at dose 212 mg/kg, administered subcutaneously;Toxic; summary of the method: as §1
[14] = test system: Mus musculus; assay: Antitrypanosomal activity was evaluated against Trypanosoma rhodesiense infections in mice, at dose 106 mg/kg, administered subcutaneously;Cures; summary of the method: as §1
[15] = test system: Mus musculus; assay: Antitrypanosomal activity was evaluated against Trypanosoma rhodesiense infections in mice, at dose 13 mg/kg, administered subcutaneously;Cures; summary of the method: as §1
[16] = test system: Mus musculus; assay: Antitrypanosomal activity was evaluated against Trypanosoma rhodesiense infections in mice, at dose 212 mg/kg, administered subcutaneously;Cures; summary of the method: as §1
[17] = test system: Mus musculus; assay: Antitrypanosomal activity was evaluated against Trypanosoma rhodesiense infections in mice, at dose 6.6 mg/kg, administered subcutaneously;Cures; summary of the method: as §1
[18] = test system: Mus musculus; assay: Antitrypanosomal activity was evaluated against Trypanosoma rhodesiense infections in mice, at dose 26 mg/kg, administered subcutaneously;Cures; summary of the method: as §1
[19] = test system: Mus musculus; assay: Antitrypanosomal activity was evaluated against Trypanosoma rhodesiense infections in mice, at dose 53 mg/kg, administered subcutaneously;Cures; summary of the method: as §1
[20] = test system: Trypanosoma brucei rhodesiense; assay: Antitrypanosomal activity was evaluated against Trypanosoma rhodesiense infections in mice, at dose 1.6 mg/kg, administered subcutaneously; summary of the method: as §2
[21] = test system: Trypanosoma brucei rhodesiense; assay: Antitrypanosomal activity was evaluated against Trypanosoma rhodesiense infections in mice, at dose 26 mg/kg, administered subcutaneously; summary of the method: as §1
[22] = test system: Mus musculus; assay: Antitrypanosomal activity was evaluated against Trypanosoma rhodesiense infections in mice, at dose 13 mg/kg, administered subcutaneously; summary of the method: as §1
[23] = test system: Trypanosoma brucei rhodesiense; assay: Antitrypanosomal activity was evaluated against Trypanosoma rhodesiense infections in mice, at dose 424 mg/kg, administered subcutaneously;Toxic; summary of the method: as §1
[24] = test system: Mus musculus; assay: as §3; summary of the method: as §1

SMILES | Toxic [1] | Delta MST [2] | Toxic [3] | Delta MST [4] | Delta MST [8] | also measured
CC1(C)N=C(N)NC(Nc2ccc(NC3=NC(C)(C)N=C(N)N3)cc2)=N1.Cl.Cl | 5 | 1.9 days | 4 | 1.3 days | – | –
CC(C)(c1ccc(N2C(N)=NC(N)=NC2(C)C)cc1)c1ccc(N2C(N)=NC(N)=NC2(C)C)cc1.Cl.Cl | 5 | 1.8 days | – | 1.3 days | 0.9 days | Toxic [5]: 2; Toxic [6]: 1; Toxic [7]: 1
CC1(C)N=C(N)N=C(N)N1c1ccc(Sc2ccc(N3C(N)=NC(N)=NC3(C)C)cc2)cc1.Cl.Cl | 5 | – | 5 | 2.7 days | 0.6 days | Toxic [6]: 1; Delta MST [9]: 0.6 days
CC1(C)N=C(N)N=C(N)N1c1ccc(OCCCCCCCCCCCCOc2ccc(N3C(N)=NC(N)=NC3(C)C)cc2)cc1.Cl.Cl | – | 0.8 days | – | 0.2 days | – | Delta MST [10]: 0.8 days; Delta MST [11]: 0.8 days; Delta MST [12]: 0.4 days
CC1(C)N=C(N)N=C(N)N1c1cc(Cl)c(N2C(N)=NC(N)=NC2(C)C)c(Cl)c1.Cl.Cl | – | – | – | – | – | Toxic [13]: 4; Delta MST [11]: -0.2 days; Delta MST [12]: -0.2 days
COc1cc(-c2ccc(N3C(N)=NC(N)=NC3(C)C)c(OC)c2)ccc1N1C(N)=NC(N)=NC1(C)C.Cl.Cl | 5 | 11.2 days | – | 8.9 days | 13.5 days | Cures [14]: 2; Cures [15]: 3; Delta MST [9]: 7.2 days; Cures [16]: 2; Cures [17]: 3; Cures [18]: 4; Cures [19]: 3; Delta MST [20]: 2.2 days; Delta MST [11]: 3.2 days; Delta MST [12]: 4.9 days
CC1(C)N=C(N)N=C(N)N1c1ccc(OCCCCOc2ccc(N3C(N)=NC(N)=NC3(C)C)cc2)cc1.Cl.Cl | 5 | 1 days | – | 0.3 days | 0 days | Toxic [5]: 4; Toxic [6]: 1; Delta MST [9]: 0.2 days; Delta MST [20]: 0 days
CC1(C)N=C(N)N=C(N)N1c1ccc2oc3ccc(N4C(N)=NC(N)=NC4(C)C)cc3c2c1.Cl.Cl | 5 | – | 5 | -0.2 days | -0.2 days | Delta MST [20]: 0.2 days
Cl.Cl.NC1=NC2(CCCCC2)NC(Nc2ccc(CCc3ccc(NC4=NC5(CCCCC5)NC(N)=N4)cc3)cc2)=N1 | – | 0.2 days | – | 0.2 days | – | Delta MST [10]: 0.2 days
Cl.Cl.NC1=NC(C2CCC3(CC2)N=C(N)N=C(N)N3c2ccc(Cl)cc2)N(c2ccc(Cl)cc2)C(N)=N1 (stereo not drawn) | 5 | – | 4 | 1 days | – | –
CC1(C)N=C(N)N=C(N)N1c1ccc(OCCCCCOc2ccc(N3C(N)=NC(N)=NC3(C)C)cc2)cc1.Cl.Cl | 5 | – | 5 | – | 0.4 days | Toxic [21]: 5; Delta MST [9]: 0.2 days; Delta MST [20]: 0 days; Toxic [22]: 5
CC1(C)N=C(N)N=C(N)N1c1ccc(CC(Cc2ccc(N3C(N)=NC(N)=NC3(C)C)cc2)C(=O)O)cc1.Cl.Cl | – | 0.2 days | – | 0 days | – | Toxic [23]: 2; Delta MST [10]: 0 days
CC1(C)N=C(N)N=C(N)N1c1ccc(C(c2ccccc2)c2ccc(N3C(N)=NC(N)=NC3(C)C)cc2)cc1.Cl.Cl | 5 | 4.3 days | 2 | – | – | Toxic [24]: 2; Delta MST [11]: 4.3 days; Delta MST ([12]; 53 mg/kg): 2.3 days and 2.8 days
CC1(C)N=C(N)N=C(N)N1c1ccc(Cc2ccc(N3C(N)=NC(N)=NC3(C)C)cc2[N+](=O)[O-])c([N+](=O)[O-])c1.Cl.Cl | 5 | – | 5 | 0.6 days | – | –

Reference: ChEMBL document CHEMBL1122854, “Novel bis[1,6-dihydro-6,6-dimethyl-1,3,5-triazine-2,4-diamines] as antitrypanosomal agents” (1985)
